We go through five substances from ChEMBL document CHEMBL1132442, “Preparation and characterization of novel trans-[PtCl(2)(amine)(isopropylamine)] compounds: cytotoxic activity and apoptosis induction in ras-transformed cells” (J Med Chem, 1999).

As a reminder, the IC50 is the concentration that inhibits the measured activity by half. Lower therefore signals greater potency.

One assay concerns HL-60. The assay can be described thus: Cytotoxicity against human promyelocytic leukemia cell line HL-60 (obtained by MTT assay). In kind it is functional, cell-based. In short, it runs like this: (§1)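 MTT survival assay: compounds added to cultured cells at final 0–200 μM, read 24 h later by absorbance at 520 nm. IC50 from plots of % survival versus concentration (μM). Quadruplicate experiments. Compound stocks 1 mg/mL in PBS, freshly prepared.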
A general note: Tetrazolium dyes change colour on reduction, which living cells bring about.

The test system of the next assay is HeLa. The assay can be described thus: Cytotoxicity against human cervix epithelial carcinoma cell line HeLa (obtained by MTT assay). The assay is classed as functional, cell-based. In short, it runs like this:
as §1

The subject of assay [1] is PAM212. The assay can be described thus: Cytotoxicity against normal murine keratinocytes Pam212 (obtained by MTT assay). In kind it is functional, cell-based, Mus musculus. In short, it runs like this:
as §1

In assay [2] the test system is Vero. The assay can be described thus: Cytotoxicity against […] cell line VERO(obtained by MTT assay). The assay is classed as functional, cell-based, Chlorocebus sabaeus. In short, it runs like this:
as §1

The test system of assay [3] is PAM212. The assay can be described thus: Cytotoxicity against murine keratinocytes transformed with the H-ras oncogene Pam212-ras (cis-DDP resistant) (obtained by MTT assay). The assay is classed as functional, cell-based, Mus musculus. In short, it runs like this:
as §1

The next assay has as its system Jurkat. The assay can be described thus: Cytotoxicity against human acute T-cell leukemia cell line JURKAT (obtained by MTT assay). In kind it is functional, cell-based. The method, boiled down:
as §1

Assay [4] has as its system Vero. The assay can be described thus: Cytotoxicity against […] cell line VERO (obtained by MTT assay). In kind it is functional, cell-based, Chlorocebus sabaeus. In short, it runs like this: as §1

CISPLATIN: the half-inhibitory concentration (IC50) in the assay with HL-60 is 25 µM; with HeLa it was 38 µM; with PAM212 [1] it was 114 µM; with Vero [2], 50 µM; with PAM212 [3], 156 µM; with Jurkat it was 7 µM.

In the case of TRANSPLATIN, the half-maximal inhibitory concentration (IC50) amounted to 50 µM in the assay with HL-60; 89 µM in the assay with HeLa; 123 µM in the assay with PAM212 [1]; 148 µM with Vero [2]; 164 µM in the assay with PAM212 [3]; 22 µM with Jurkat.

For “Trans-[PtCl2(butylamine)(isopropylamine)]”, the IC50 amounted to 18 µM with HL-60; 35 µM in the assay with HeLa; 71 µM in the assay with PAM212 [1]; 46 µM in the assay on Vero [2]; 21 µM in the assay on PAM212 [3]; 7 µM in the assay on Jurkat.

Regarding “Trans-[PtCl2(dimethylamine)isopropylamine)] (tdmaipa)”, the IC50 with HL-60 was found to be 17 µM; with HeLa, 32 µM; in the assay on PAM212 [1] it was 56 µM; in the assay with Vero [4] it was 47 µM; in the assay on PAM212 [3], 6 µM; with Jurkat, 5 µM.

As to “Trans-[PtCl2(isopropylamine)(propylamine)]”, the 50% inhibitory concentration (IC50) is 20 µM with HL-60; 43 µM with HeLa; 50 µM with PAM212 [1]; 52 µM in the assay on Vero [2]; 32 µM in the assay on PAM212 [3]; 5 µM in the assay on Jurkat.
